Measurements published in paper PMC8994735 (Targeted Oncology, 2021).
Entries after “also recorded” stand apart in the source; their conditions may differ. Like-named read-outs stand apart in the source and are kept apart here.

Columns and labels:
[1] = test system: East Asian patients with advanced nonhematologic malignancies; assay: Dose-limiting toxicities and MTD/RP2D determination; assay type: in vivo, human
Outline: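 Standard 3 + 3 escalation with planned levels of 2 and 4 mg once daily and 20 and 30 mg once weekly, oral, in 28-day cycles; intermediate doses and expansion to 12 patients were permitted. DLTs were assessed in cycle 1 and covered grade ≥ 3 nonhematologic toxicity (with specified exceptions), defined hematologic events, and < 75% of planned doses given. Evaluable patients received ≥ 75% of planned doses (21 once daily, three once weekly).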

Plasma pharmacokinetics = assay type: in vivo, human; conditions: for AUC / Cmax / half-life / Tmax: human, oral; for Cmax: Mean Cmax
Western patients = conditions: cited from earlier work
[2] = test system: patients from the United States / Western patients; conditions: cited from earlier work
[3] = test system: nonhematologic malignancies/solid tumors, endometrial cancer; conditions: phase 2 study in endometrial cancer; single-agent 30 mg QW; cited from earlier work

**Q.** Which “DLT of grade 3 stomatitis” value ([1]; 4 mg QD cohort) does the source give for CC(C)n1nc(-c2ccc3oc(N)nc3c2)c2c(N)ncnc21 [sapanisertib] here?
**A.** 2 n

**Q.** What about the “Dose-limiting toxicities (patients experiencing DLTs)” value ([1]; 4 mg QD cohort, cycle 1) of the same molecule?
**A.** three

**Q.** What about the DLTs ([1]; 20 mg QW dose level) of the same molecule?
**A.** no patients experienced DLTs

**Q.** And the DLTs ([1]; 30 mg QW dose level)?
**A.** no patients experienced DLTs

**Q.** And the “Maximum tolerated dose (MTD)” value ([1]; QD dosing, East Asian patients)?
**A.** 3 mg

**Q.** What about the “Recommended phase 2 dose (RP2D)” value ([1]; QD dosing, East Asian patients) of the same molecule?
**A.** 3 mg

**Q.** And the “Recommended phase 2 dose (RP2D)” value ([1]; QW dosing, East Asian patients)?
**A.** 30 mg

**Q.** And the Accumulation in plasma (Plasma pharmacokinetics; QD or QW, any dose level)?
**A.** did not accumulate in plasma to any appreciable extent

**Q.** And the “Dose dependence of plasma exposure (AUC and Cmax)” value (Plasma pharmacokinetics; across all doses)?
**A.** increased linearly across all doses; also recorded: generally linear, dose-dependent

**Q.** And the “Time at which peak plasma concentrations were achieved post-dose” value (“Time” for short) (Plasma pharmacokinetics; cycle 1 day 1, single dose, both QD and QW arm)?
**A.** 0.5 to 2.0 h

**Q.** What about the “Geometric mean accumulation ratio of AUC168” value (Plasma pharmacokinetics; cycle 1 day 15, 20 mg QW) of the same molecule?
**A.** 1.14

**Q.** What about the “Geometric mean accumulation ratio of Cmax” value (Plasma pharmacokinetics; cycle 1 day 15, 20 mg QW) of the same molecule?
**A.** 0.72

**Q.** What about the “Geometric mean accumulation ratio of AUC168” value (Plasma pharmacokinetics; cycle 1 day 15, 30 mg QW) of the same molecule?
**A.** 1.47

**Q.** What about the “Geometric mean accumulation ratio of Cmax” value (Plasma pharmacokinetics; cycle 1 day 15, 30 mg QW) of the same molecule?
**A.** 1.36

**Q.** And the “Time” value (Plasma pharmacokinetics; cycle 1 day 15, QD arm)?
**A.** 0.5 to 3.0 h

**Q.** What about the “Time” value (Plasma pharmacokinetics; cycle 1 day 15, QW arm) of the same molecule?
**A.** 0.5 to 4.1 h

**Q.** What about the “Geometric mean accumulation ratio of Cmax” value (Plasma pharmacokinetics; cycle 1 day 15, across all QD dose levels) of the same molecule?
**A.** 0.93–1.30

**Q.** And the AUC (Plasma pharmacokinetics; plasma, Mean AUC24, cycle 1 day 15, QD dosing)?
**A.** 237 to 366 ng·h/mL

**Q.** And the AUC (Plasma pharmacokinetics; plasma, Mean AUC from 0–24 h (AUC24), cycle 1 day 1, across QD doses)?
**A.** 138 to 315 ng·h/mL

**Q.** What about the Cmax (Plasma pharmacokinetics; plasma, cycle 1 day 1, across all QD doses) of the same molecule?
**A.** 23.9 to 56.9 ng/mL

**Q.** What about the Cmax (Plasma pharmacokinetics; plasma, cycle 1 day 15, across all QD doses) of the same molecule?
**A.** 33.4 to 57.2 ng/mL

**Q.** What about the half-life (Plasma pharmacokinetics; plasma, Mean plasma elimination half-life, cycle 1 day 1, across all QD doses) of the same molecule?
**A.** 6 to 6.8 h

**Q.** And the half-life (Plasma pharmacokinetics; plasma, Mean plasma elimination half-life, cycle 1 day 15, across all QD doses)?
**A.** 5.24 to 9.2 h

**Q.** What about the Tmax (Plasma pharmacokinetics; plasma, Median Tmax, cycle 1 day 1, across all QD doses) of the same molecule?
**A.** 0.5 to 1 h

**Q.** What about the Tmax (Plasma pharmacokinetics; plasma, Median Tmax, cycle 1 day 15, across all QD doses) of the same molecule?
**A.** 1 to 1.5 h

**Q.** And the half-life (Plasma pharmacokinetics; plasma, T1/2, overall, as summarised in the abstract)?
**A.** 5.9 to 7.6 h

**Q.** And the Tmax (Plasma pharmacokinetics; plasma, Tmax, across all doses in both arms)?
**A.** 0.5 to 2.6 h

**Q.** And the “Cmax, mean (sd)” value (Plasma pharmacokinetics; plasma, cycle 1 day 15, QW dose escalation 20 mg, n 3)?
**A.** 207.5 ng/mL

**Q.** And the “RP2D in Western patients” value (Western patients; QD, Western patient populations)?
**A.** 4 mg

**Q.** What about the “Lowest RP2D in previous studies in Western patients” value (Western patients; QD) of the same molecule?
**A.** 4 mg

**Q.** And the “Lowest RP2D in previous studies in Western patients” value (Western patients; QW)?
**A.** 30 mg

**Q.** What about the Incidence of stomatitis ([2]; 20 or 30 mg QW) of the same molecule?
**A.** 10%

**Q.** What about the Incidence of stomatitis ([2]; sapanisertib 2–7 mg QD) of the same molecule?
**A.** 35%

**Q.** And the Incidence of stomatitis ([2]; sapanisertib 3 or 4 mg QD)?
**A.** 18%

**Q.** What about the Incidence of stomatitis ([2]; sapanisertib 7–40 mg QW) of the same molecule?
**A.** 30%

**Q.** What about the Pre-defined futility threshold [3] of the same molecule?
**A.** did not meet a pre-defined futility threshold
